CHO parental Ca: counter-screen for OX1R antagonists: effect in parental CHO cells. inhibition, % at 5.6 µM. parental CHO-K1, ATP-induced calcium, Fluo-8 fluorescence. actives 0.63% (n = 330,000);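 active means inhibition above that plate's mean sample inhibition plus 3 SD, cut at about 26% in these data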;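 further: 0% = ATP-challenged DMSO wells and 100% = DMSO wells without ATP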
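Test system: parental CHO cells; detection: calcium-sensitive Fluo-8 fluorescence; evaluation: percent inhibition of calcium signal; also added: ATP as calcium-mobilizing challenge; repeats: one well per compound; control set: ATP-challenged DMSO wells low, unchallenged DMSO wells high; compound: single nominal dose of 5.6 µM per compound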
TAAR1 ag: agonists of human TAAR1. Q96RJ0. CHO RD-HGA16 TAAR1, Fluo-8 calcium fluorescence; vehicle wells 0%, saturating PEA agonist 100%. activation, % at 3 µM. actives 0.99% (n = 360,000). AID 624467;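 active means activation above the mean activation of all test compounds in the run plus 3 SD, cut at about 38% in these data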
Target sequence (Q96RJ0 whole entry, looked up): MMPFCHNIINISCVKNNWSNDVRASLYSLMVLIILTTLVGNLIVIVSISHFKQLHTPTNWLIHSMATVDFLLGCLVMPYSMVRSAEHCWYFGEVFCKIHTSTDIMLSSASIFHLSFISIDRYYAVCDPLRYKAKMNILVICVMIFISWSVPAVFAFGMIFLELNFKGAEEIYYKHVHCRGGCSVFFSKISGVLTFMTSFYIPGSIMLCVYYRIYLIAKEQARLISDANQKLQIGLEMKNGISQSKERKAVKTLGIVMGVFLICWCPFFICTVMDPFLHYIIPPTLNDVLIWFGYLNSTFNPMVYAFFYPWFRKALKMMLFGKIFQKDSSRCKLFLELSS
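Benchmarks: low control DMSO, high control PEA (EC100); System: CHO RD-HGA16 cells carrying human TAAR1 plus Gα16; Detection: Fluo-8 fluorescence, 5 s baseline then 140 s kinetic read; Schedule: 17-24 h plating, Fluo-8 75 min 37 °C, 30 min RT; Read-out basis: % activation from peak over basal fluorescence ratio, DMSO-to-PEA scaled.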
TAAR1 antag: antagonists of human TAAR1; Q96RJ0; CHO RD-HGA16 TAAR1, Fluo-8 calcium fluorescence, antagonist; inhibition, % at 3 µM; actives 1.5% (n = 360,000); AID 624466;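 active means inhibition above a per-plate cutoff, the mean inhibition of test compounds on that plate plus 3 SD, cut at about 49% in these data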;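 further: 0% = DMSO plus EC80 beta-PEA response and 100% = DMSO alone without agonist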
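Assay system: CHO-derived RD-HGA16 cells stably expressing human TAAR1 plus Gα16. Timing: 140 s kinetic read after compound, 140 s after agonist. Technique: kinetic Fluo-8 calcium fluorescence measurement. Measure: % inhibition of agonist calcium response.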
OX1R antag-1: antagonists of human orexin 1 receptor (OX1R). O43613. OX1R-expressing cells, FRET antagonist read-out. inhibition, % at 6.6 µM. actives 1.8% (n = 330,000); in the data active means inhibition mostly above about 38%, no sharp cut-off; inactive means mostly below about 40%;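 further: 0% = agonist challenge alone and 100% = reference antagonist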
GPR7 antag: blocks human GPR7 receptor signaling; GPR7-expressing cells, fluorescence antagonist assay; inhibition, % at 4.4 µM; AID 1861; actives 1.1% (n = 290,000); in the data active means inhibition above about 16%, passing the limit was not always enough;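 further: cells stimulated with the agonist NPW; 0% = agonist with vehicle and 100% = vehicle without agonist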
Target sequence (P48145 whole entry, looked up): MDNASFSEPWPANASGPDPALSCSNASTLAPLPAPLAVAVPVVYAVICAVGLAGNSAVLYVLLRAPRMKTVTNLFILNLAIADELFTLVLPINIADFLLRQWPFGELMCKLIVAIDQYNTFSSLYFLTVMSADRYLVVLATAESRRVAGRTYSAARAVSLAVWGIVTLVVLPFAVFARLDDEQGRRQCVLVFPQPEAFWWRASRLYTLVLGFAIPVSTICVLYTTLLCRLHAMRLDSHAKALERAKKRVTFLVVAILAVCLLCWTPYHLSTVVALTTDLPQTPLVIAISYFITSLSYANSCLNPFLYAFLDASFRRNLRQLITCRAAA
OX1R antag-2: blocks the human orexin 1 receptor | O43613 | CHO/OX1R cells, Fluo-8 calcium fluorescence, orexin A | inhibition, % at 5 µM | actives 0.43% (n = 330,000);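 active means inhibition above its plate's threshold, mean inhibition of all tested compounds on the plate plus 3 SD, cut at about 37% in these data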;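 further: 0% = orexin A challenge wells and 100% = SB-334867-A antagonist wells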
TAAR1 nonsel count: counter-screen for TAAR1 antagonists: nonselective antagonists. actives 77% (n = 2,400). AID 651780. inhibition, % at 3 µM. counterscreen cell line, calcium fluorescence, antagonist mode. shares compounds with TAAR1 antag; in the data active means inhibition above about 22%;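 further: CHO-Ga16 host cells stimulated with ATP at an EC80 level; 0% = agonist EC80 plus vehicle and 100% = vehicle without agonist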
TAAR1 ant conf: human TAAR1 antagonism, confirmed; shares compounds with TAAR1 antag; TAAR1-expressing cells, fluorescence antagonist read-out; inhibition, % at 3 µM; actives 40% (n = 2,400); in the data active means inhibition above about 49%;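 further: CHO-Ga16 host cells challenged with agonist PEA near its EC80; 0% = agonist at EC80 plus vehicle and 100% = vehicle with no agonist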
Ga16 nonsel ag: nonselective Ga16 agonist in TAAR1 antagonist counter-screen | shares compounds with TAAR1 antag | Ga16-expressing cells, calcium fluorescence, agonist counterscreen | activation, % at 3 µM | actives 18% (n = 2,400) | AID 651953; in the data active means activation above about 12%;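 further: 0% = vehicle wells and 100% = saturating stimulus response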
TAAR1 ag count: counter-screen for human TAAR1 antagonists: TAAR1 agonists; shares compounds with TAAR1 antag; hTAAR1 cell line, fluorescence activation, agonist mode; activation, % at 3 µM; actives 2% (n = 2,400); AID 651955; in the data active means activation above about 37%;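 further: CHO cells stably expressing TAAR1 with calcium dye readout; 0% = DMSO vehicle and 100% = full agonist response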
* marks the source's active call; other numbers are inactive results; / = no result given; ! = not active in a repeat. Rows were chosen to be rich in hits. Some 4.6% of all compounds tested hit in one or more screens of this group.

SMILES	CHO parental Ca	TAAR1 ag	TAAR1 antag	OX1R antag-1	GPR7 antag	OX1R antag-2	TAAR1 nonsel count	TAAR1 ant conf	Ga16 nonsel ag	TAAR1 ag count
CN(Cc1ccccc1)C(=O)c1ncn(Cc2ccccc2)c1C(=O)N(C)Cc1ccccc1	-24	29	64*	24	/	-8	29*	56*	12*	9
COc1ccc(OC2C(=O)N(CCc3ccc(OC)c(OC)c3)C2c2ccc3c(c2)OCO3)cc1 (stereo not given)	-4	6	57*	20	3	-19	22*	24	5	1
O=C1C2C3C=CC(C3)C2C(=O)N1CCc1ccccc1 (stereo not given)	-6	0	-5	24	-2	-6	/	/	/	/
CC1CCN(C(=O)C2CCN(S(=O)(=O)c3cccc4cccnc34)CC2)CC1	-11	5	-13	13	-9	-24	/	/	/	/
O=C(CN1CCN(c2ccccn2)CC1)Nc1ccccc1C(=O)Nc1ccccc1	-19	10	65*	12	/	-20	27*	44	7	6
COc1ccc(N2CCN(c3nc(Cl)nc(Nc4ccc(F)cc4)n3)CC2)cc1	-15	2	78*	1	-9	-28	27*	51*	10	17
CC(=O)OC(C=C(C)C)C/C(C)=C/COc1c2ccoc2cc2oc(=O)ccc12 (stereo not given)	/	3	70*	/	/	/	28*	54*	9	25
COc1ccc(CNC(=O)CN(C)S(=O)(=O)c2ccc(Cl)cc2)cc1	-13	5	-10	25	-6	-7	/	/	/	/
O=C(N/N=C/c1cccc(Oc2ccc([N+](=O)[O-])cc2[N+](=O)[O-])c1)c1cncc(Br)c1	-15	21	55*	23	11	-9	51*	54*	16*	12
O=C(/C=C/c1ccccc1)C1C(=O)c2ccccc2C1=O	-26	-3	1	26	-19	-40	/	/	/	/
COc1ccc(OC)c(NS(=O)(=O)c2ccc(Cl)s2)c1	-3	3	2	7	6	-7	/	/	/	/
O=C1CN(C(=O)COC(=O)c2ccc(Cl)c(S(=O)(=O)N3CCCCC3)c2)c2ccccc2N1	-14	9	24	9	/	-14	/	/	/	/
Cc1cc(C[n+]2ncsc2N)c2ncccc2c1	-19	1	-9	5	-6	-16	/	/	/	/
O=C(c1cc(-c2ccncc2)nc2ccccc12)N1CCN(Cc2ccccc2)CC1	-25	19	57*	19	/	2	19	40	12*	14
CSCCC(NC(=O)c1cc([N+](=O)[O-])ccc1Cl)C(=O)O (stereo not given)	-3	1	-19	29	1	-19	/	/	/	/
Cc1ccc(NS(=O)(=O)c2ccc3c(c2)CCC(=O)N3)cc1C	10	3	103*!	22	-5	-19	5	7	2	5
COc1ccc(CNC(=O)COc2cc3c(c4oc(=O)cc(C)c24)CCC(C)(C)O3)c(OC)c1	/	2	73*	/	/	/	25*	45	6	8
Cc1cccc(N2CCN(C(=O)c3ccc(Cl)c(NC4=NC5CS(=O)(=O)CC5S4)c3)CC2C)c1 (stereo not given)	-14	15	56*	4	-8	-13	26*	43	8	8
COC(=O)[C@@]12C[C@@H](CC(=O)N3CCCC3)C(=O)N(Cc3ccc4c(c3)OCO4)C1=CCC(C)(C)C2	/	3	-19	/	/	/	/	/	/	/
O=C1/C(=C/Nc2cccc([N+](=O)[O-])c2)CCc2ccccc21	-26	0	51*	11	-9	-42	13	24	1	-5
O=C(Nc1cccc(S(=O)(=O)N2CCCCCC2)c1)c1cncc(Br)c1	-22	10	61*	9	/	-35	37*	53*	11	15
O=C(c1ccc(Br)o1)N(Cc1ccccc1)Cc1ccccc1	-30	16	50*	24	-13	-51	13	14	1	0
CC1CN(S(=O)(=O)c2cccc(C(=O)N(CCc3ccccc3)Cc3ccccc3)c2)CC(C)O1 (stereo not given)	-23	/	/	22	/	-26	/	/	/	/
O=C(N/N=C/c1cccc(NC(=O)c2ccc(Cl)cc2)c1)c1cccc(O)c1	-17	4	73*	8	-6	-22	26*	38	6	5
COc1ccccc1NS(=O)(=O)c1cc(NC(=O)C(C)(C)C)ccc1N1CCOCC1	-19	20	72*	14	/	-23	29*	58*	10	10
SMILES	CHO parental Ca	TAAR1 ag	TAAR1 antag	OX1R antag-1	GPR7 antag	OX1R antag-2	TAAR1 nonsel count	TAAR1 ant conf	Ga16 nonsel ag	TAAR1 ag count
CN(CC(=O)Nc1ncn[nH]1)S(=O)(=O)c1ccc(Cl)cc1	9	0	-3	4	-2	-1	/	/	/	/
COc1ccc(-c2nc3cccc(C)n3c2NCC2CCCO2)cc1O (stereo not given)	2	15	65*	29	-3	-17	27*	48	8	8
COc1ccc([C@H]2CC(=O)C=C(c3cccc(C(C)C)c3)C2)cc1	-14	9	50*	2	/	-12	13	18	5	9
O=c1c2ccccc2nc(/C=C/c2cccnc2)n1CCc1ccccc1	-10	7	60*	14	-7	-33	19	27	3	2
O=C(CN1C(=O)NC2(CCCCC2)C1=O)N1CCN(S(=O)(=O)c2ccc(F)c(F)c2F)CC1	/	0	-30	/	/	/	/	/	/	/
COc1ccc(NC(=O)/C=C/c2ccc(S(=O)(=O)N3CCOCC3)cc2)cc1	-5	8	8	9	/	11	/	/	/	/
Cc1c(=O)n(OCc2ccccn2)c2ccccc2[n+]1[O-]	-3	13	-6	68	-14	-16	/	/	/	/
COc1ccc(CN(C)CC(O)COc2ccc(-c3ccccc3)cc2)cc1OC (stereo not given)	-10	17	-14	5	5	-7	/	/	/	/
O=C1C(NS(=O)(=O)c2cccs2)=C(N2CCN(Cc3ccccc3)CC2)C(=O)c2ccccc21	-23	9	71*	37	-16	-20	30*	49*	6	4

Assay outcomes (PubChem)
